Experimental data reported in ChEMBL document CHEMBL1828552, “Synthesis and studies of novel 2-(4-cyano-3-trifluoromethylphenyl amino)-4-(quinoline-4-yloxy)-6-(piperazinyl/piperidinyl)-s-triazines as potential antimicrobial, antimycobacterial and anticancer agents” (2011).
Values after ≈ are worked out from the molar mass of the structure shown.

Assays:
[1] = system: Staphylococcus aureus; experiment: Antibacterial activity against 10^5 CFU/mL Staphylococcus aureus MTCC 96 after 24 hrs by disc diffusion technique; assay type: functional
Summary of the method: (§1)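 Disc diffusion on Mueller–Hinton agar poured 5 mm deep. The surface was swabbed with a 10⁵ CFU/mL […] suspension. Filter-paper discs 6.25 mm in diameter were soaked in compound in DMSO and placed on the agar. Plates were incubated 24 h at 37 ± 1 °C, and the inhibition zone was measured in mm. A DMSO disc served as blank.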

[2] = system: Staphylococcus aureus; experiment: Antibacterial activity against 10^5 CFU/mL Staphylococcus aureus MTCC 96 after 24 hrs by agar streak dilution method; assay type: functional; settings: MTCC 96, 24 h
Summary of the method: (§2)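 Agar streak dilution. Stock 100 µg/mL in DMSO; graded amounts were mixed into molten nutrient agar and poured at 4–5 mm depth. Plates carried serial dilutions over […]. About 10⁵ CFU/mL of each bacterium was applied, and plates were incubated at 37 ± 1 °C for 24 h. MIC was read from the dilution series.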

[3] = system: Bacillus cereus; experiment: Antibacterial activity against 10^5 CFU/mL Bacillus cereus MTCC 619 after 24 hrs by disc diffusion technique; assay type: functional; summary of the method: as §1
[4] = system: Bacillus cereus; experiment: Antibacterial activity against 10^5 CFU/mL Bacillus cereus MTCC 619 after 24 hrs by agar streak dilution method; assay type: functional; settings: MTCC 619, 24 h; summary of the method: as §2
[5] = system: Mycobacterium tuberculosis; experiment: Antimycobacterial activity against 10^4 to 10^7 CFU/mL Mycobacterium tuberculosis H37Rv after 24 hrs measured after 28 days post-inoculation; assay type: functional
Summary of the method: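 Secondary MIC on Lowenstein-Jensen medium. DMSO dilutions (50, 25, 12.5, 6.25, […]) added to L.J. medium, then inspissated. Tubes incubated at 37 ± 1 °C for 24 h, then streaked with 5×10⁴ H37Rv bacilli per tube. Growth read at 12, 22 and 28 days against drug-free controls. MIC = no colonies or fewer than 20 colonies.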

[6] = system: DU-145; experiment: Cytotoxicity against […] human DU145 cells after 48 hrs by SRB assay; assay type: functional; settings: DU-145, 48 h
Summary of the method: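 SRB assay in DU-145 cells grown in RPMI 1640 with 10% FBS and 2 mM L-glutamine. Cells were plated and held 24 h before addition of four 10-fold concentrations. After 48 h, cells were TCA-fixed, stained with 0.4% SRB and read at 540 nm. GI50, TGI and LC50 were derived against time-zero and control wells; each value is the mean of three experiments.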

[7] = system: Escherichia coli; experiment: Antibacterial activity against 10^5 CFU/mL Escherichia coli MTCC 739 after 24 hrs by disc diffusion technique; assay type: functional; summary of the method: as §1
[8] = system: Escherichia coli; experiment: Antibacterial activity against 10^5 CFU/mL Escherichia coli MTCC 739 after 24 hrs by agar streak dilution method; assay type: functional; settings: MTCC 739, 24 h; summary of the method: as §2
[9] = system: Pseudomonas aeruginosa; experiment: Antibacterial activity against 10^5 CFU/mL Pseudomonas aeruginosa MTCC 741 after 24 hrs by disc diffusion technique; assay type: functional; summary of the method: as §1
[10] = system: Pseudomonas aeruginosa; experiment: Antibacterial activity against 10^5 CFU/mL Pseudomonas aeruginosa MTCC 741 after 24 hrs by agar streak dilution method; assay type: functional; settings: MTCC 741, 24 h; summary of the method: as §2
[11] = system: Klebsiella pneumoniae; experiment: Antibacterial activity against 10^5 CFU/mL Klebsiella pneumoniae MTCC 109 after 24 hrs by disc diffusion technique; assay type: functional; summary of the method: as §1
[12] = system: Klebsiella pneumoniae; experiment: Antibacterial activity against 10^5 CFU/mL Klebsiella pneumoniae MTCC 109 after 24 hrs by agar streak dilution method; assay type: functional; settings: MTCC 109, 24 h; summary of the method: as §2
[13] = system: Salmonella typhi; experiment: Antibacterial activity against 10^5 CFU/mL Salmonella typhi MTCC 733 after 24 hrs by disc diffusion technique; assay type: functional, Salmonella enterica subsp. enterica serovar Typhi
Summary of the method: (§3)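 Disc diffusion. Mueller-Hinton agar autoclaved 120 °C 30 min, poured 5 mm deep. Surface swabbed with 10⁵ CFU/mL suspension […]. 6.25 mm filter-paper discs soaked in compound in DMSO; DMSO-only disc as blank. Incubated 37 ± 1 °C, 24 h for bacteria or 48 h for fungi. Ciprofloxacin and ketoconazole discs as reference drugs. Inhibition zone measured in mm.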

[14] = system: Salmonella typhi; experiment: Antibacterial activity against 10^5 CFU/mL Salmonella typhi MTCC 733 after 24 hrs by agar streak dilution method; assay type: functional, Salmonella enterica subsp. enterica serovar Typhi; settings: Salmonella enterica, MTCC 733, 24 h
[15] = system: Proteus vulgaris; experiment: Antibacterial activity against 10^5 CFU/mL Proteus vulgaris MTCC 1771 after 24 hrs by disc diffusion technique; assay type: functional; summary of the method: as §1
[16] = system: Proteus vulgaris; experiment: Antibacterial activity against 10^5 CFU/mL Proteus vulgaris MTCC 1771 after 24 hrs by agar streak dilution method; assay type: functional; settings: MTCC 1771, 24 h; summary of the method: as §2
[17] = system: Shigella flexneri; experiment: Antibacterial activity against 10^5 CFU/mL Shigella flexneri MTCC 1457 after 24 hrs by disc diffusion technique; assay type: functional; summary of the method: as §1
[18] = system: Shigella flexneri; experiment: Antibacterial activity against 10^5 CFU/mL Shigella flexneri MTCC 1457 after 24 hrs by agar streak dilution method; assay type: functional; settings: MTCC 1457, 24 h; summary of the method: as §2
[19] = system: Aspergillus niger; experiment: Antifungal activity against 10^5 CFU/mL Aspergillus niger MTCC 282 after 48 hrs by disc diffusion technique; assay type: functional
[20] = system: Aspergillus niger; experiment: Antifungal activity against 10^5 CFU/mL Aspergillus niger MTCC 282 after 48 hrs by agar streak dilution method; assay type: functional; settings: MTCC 282, 48 h
Summary of the method: (§4)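 Agar streak dilution for fungi. Stock 100 µg/mL in DMSO; graded amounts were mixed into molten Sabouraud dextrose agar and poured at 4–5 mm depth. Serial dilutions ran over […]. About 10⁵ CFU/mL inoculum was applied, with incubation at 37 ± 1 °C for 48 h. MIC was read from the dilution series.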

[21] = system: Aspergillus fumigatus; experiment: Antifungal activity against 10^5 CFU/mL Aspergillus fumigatus MTCC 343 after 48 hrs by disc diffusion technique; assay type: functional
[22] = system: Aspergillus fumigatus; experiment: Antifungal activity against 10^5 CFU/mL Aspergillus fumigatus MTCC 343 after 48 hrs by agar streak dilution method; assay type: functional; settings: MTCC 343, 48 h; summary of the method: as §4
[23] = system: Aspergillus clavatus; experiment: Antifungal activity against 10^5 CFU/mL Aspergillus clavatus MTCC 1323 after 48 hrs by disc diffusion technique; assay type: functional
[24] = system: Aspergillus clavatus; experiment: Antifungal activity against 10^5 CFU/mL Aspergillus clavatus MTCC 1323 after 48 hrs by agar streak dilution method; assay type: functional; settings: MTCC 1323, 48 h; summary of the method: as §4
[25] = system: Candida albicans; experiment: Antifungal activity against 10^5 CFU/mL Candida albicans MTCC 183 after 48 hrs by disc diffusion technique; assay type: functional
[26] = system: Candida albicans; experiment: Antifungal activity against 10^5 CFU/mL Candida albicans MTCC 183 after 48 hrs by agar streak dilution method; assay type: functional; settings: MTCC 183, 48 h; summary of the method: as §4
[27] = system: Staphylococcus aureus; experiment: Antibacterial activity against 10^5 CFU/mL Staphylococcus aureus MTCC 96 at 100 ug/ml after 24 hrs by disc diffusion technique; settings: MTCC 96, 24 h, read-out: IZ
[28] = system: Bacillus cereus; experiment: Antibacterial activity against 10^5 CFU/mL Bacillus cereus MTCC 619 at 100 ug/ml after 24 hrs by disc diffusion technique; assay type: functional; settings: MTCC 619, 24 h, read-out: IZ; summary of the method: as §1
[29] = system: Salmonella typhi; experiment: Antibacterial activity against 10^5 CFU/mL Salmonella typhi MTCC 733 at 100 ug/ml after 24 hrs by disc diffusion technique; assay type: functional, Salmonella enterica subsp. enterica serovar Typhi; settings: Salmonella enterica, MTCC 733, 24 h; read-out: IZ; summary of the method: as §3
[30] = system: Proteus vulgaris; experiment: Antibacterial activity against 10^5 CFU/mL Proteus vulgaris MTCC 1771 at 100 ug/ml after 24 hrs by disc diffusion technique; assay type: functional; settings: MTCC 1771, 24 h, read-out: IZ; summary of the method: as §1
[31] = system: Shigella flexneri; experiment: Antibacterial activity against 10^5 CFU/mL Shigella flexneri MTCC 1457 at 100 ug/ml after 24 hrs by disc diffusion technique; assay type: functional; settings: MTCC 1457, 24 h, read-out: IZ; summary of the method: as §1
[32] = system: Escherichia coli; experiment: microbe, parasite or virus in culture; settings: MTCC 739, 24 h, read-out: IZ
[33] = system: Pseudomonas aeruginosa; experiment: microbe, parasite or virus in culture; settings: MTCC 741, 24 h, read-out: IZ
[34] = system: Klebsiella pneumoniae; experiment: microbe, parasite or virus in culture; settings: MTCC 109, 24 h, read-out: IZ
[35] = system: Aspergillus niger; experiment: Antifungal activity against 10^5 CFU/mL Aspergillus niger MTCC 282 at 100 ug/ml after 48 hrs by disc diffusion technique; assay type: functional; settings: MTCC 282, 48 h, read-out: IZ; summary of the method: as §3
[36] = system: Aspergillus fumigatus; experiment: Antifungal activity against 10^5 CFU/mL Aspergillus fumigatus MTCC 343 at 100 ug/ml after 48 hrs by disc diffusion technique; assay type: functional; settings: MTCC 343, 48 h, read-out: IZ; summary of the method: as §3
[37] = system: Aspergillus clavatus; experiment: Antifungal activity against 10^5 CFU/mL Aspergillus clavatus MTCC 1323 at 100 ug/ml after 48 hrs by disc diffusion technique; assay type: functional; settings: MTCC 1323, 48 h, read-out: IZ; summary of the method: as §3
[38] = system: Candida albicans; experiment: Antifungal activity against 10^5 CFU/mL Candida albicans MTCC 183 at 100 ug/ml after 48 hrs by disc diffusion technique; assay type: functional; settings: MTCC 183, 48 h, read-out: IZ; summary of the method: as §3

CC1CC(C)CN(c2nc(Nc3ccc(C#N)c(C(F)(F)F)c3)nc(Oc3ccnc4ccccc34)n2)C1 (configuration not stated)
inhibition zone (IZ) [1]: 27 mm | MIC [2]: 6.25 µg/mL (≈ 12 µM) | inhibition zone (IZ) [3]: 25 mm | MIC [4]: 12.5 µg/mL (≈ 24.1 µM) | MIC99 [5]: 3.12 µg/mL (≈ 6.01 µM) | GI50 [6]: 27.2 µM | LC50 (concentration giving 50% net cell kill relative to time zero) [6]: > 100 µM | TGI [6]: 68 µM | inhibition zone (IZ) [7]: 25 mm | MIC [8]: 12.5 µg/mL (≈ 24.1 µM) | inhibition zone (IZ) [9]: 24 mm | MIC [10]: 12.5 µg/mL (≈ 24.1 µM) | inhibition zone (IZ) [11]: 23 mm | MIC [12]: 25 µg/mL (≈ 48.1 µM) | inhibition zone (IZ) [13]: 27 mm | MIC [14]: 12.5 µg/mL (≈ 24.1 µM) | inhibition zone (IZ) [15]: 27 mm | MIC [16]: 6.25 µg/mL (≈ 12 µM) | inhibition zone (IZ) [17]: 25 mm | MIC [18]: 12.5 µg/mL (≈ 24.1 µM) | inhibition zone (IZ) [19]: 23 mm | MIC [20]: 50 µg/mL (≈ 96.2 µM) | inhibition zone (IZ) [21]: 25 mm | MIC [22]: 50 µg/mL (≈ 96.2 µM) | inhibition zone (IZ) [23]: 26 mm | MIC [24]: 25 µg/mL (≈ 48.1 µM) | inhibition zone (IZ) [25]: 18 mm | MIC [26]: 100 µg/mL (≈ 192 µM)

O=C(O)c1cn(C2CC2)c2cc(N3CCNCC3)c(F)cc2c1=O [CIPROFLOXACIN]
MIC [2]: ≤ 1 µg/mL | MIC [4]: ≤ 1 µg/mL | zone of inhibition at 100 µg/mL [27]: 30 mm | zone of inhibition at 100 µg/mL [28]: 31 mm | zone of inhibition at 100 µg/mL [29]: 30 mm | zone of inhibition at 100 µg/mL [30]: 31 mm | zone of inhibition at 100 µg/mL [31]: 32 mm | MIC [8]: ≤ 1 µg/mL | MIC [10]: ≤ 1 µg/mL | MIC [12]: ≤ 1 µg/mL | MIC [14]: ≤ 1 µg/mL | MIC [16]: ≤ 1 µg/mL | MIC [18]: ≤ 3 µg/mL | zone of inhibition at 100 µg/mL [32]: 32 mm | zone of inhibition at 100 µg/mL [33]: 33 mm | zone of inhibition at 100 µg/mL [34]: 33 mm

CC(=O)N1CCN(c2ccc(OCC3COC(Cn4ccnc4)(c4ccc(Cl)cc4Cl)O3)cc2)CC1 (configuration not stated) [KETOCONAZOLE]
zone of inhibition at 100 µg/mL [35]: 30 mm | zone of inhibition at 100 µg/mL [36]: 29 mm | zone of inhibition at 100 µg/mL [37]: 31 mm | zone of inhibition at 100 µg/mL [38]: 33 mm | MIC [20]: ≤ 3 µg/mL | MIC [22]: ≤ 1 µg/mL | MIC [24]: ≤ 1 µg/mL | MIC [26]: ≤ 1 µg/mL
